From PubChem
STAT3 act = increases IL-6 driven STAT3 reporter signal; U3A cells, IL-6 STAT3-luciferase reporter, luminescence; 100% = signal with IL-6 EC80 alone; activation (% of control), % at 5.6 µM; 0.91% of 190,000 active; AID 871;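 active = activation above the screen-wide mean of compound activation plus 3 SD, cut at about 130% in these data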;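 also: 0% = background luminescence of wells with medium and substrate only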
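Material: STAT3-luciferase reporter U3A cells; Probe or stimulus: IL-6 (33 ng/mL); Incubation: compound pre-incubation 1 h before IL-6, then 6 h stimulation at 37 °C; Technique: luminescence from STAT3-driven luciferase reporter; Evaluation: % activation versus median of IL-6-stimulated wells; Controls: IL-6-only high control.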
HSV replic up = increases HSV replication in cells; HSV replication augmentation in cells, fold increase; maximum fold increase; AID 1956; 0.005% of 220,000 active; in the data active = maximum fold increase above about 1.5; inconclusive = no clear call, values can overlap the other calls; tested in PC3 cells
KCC2 mod = KCC2 (human) Cl- transport modulation. AID 1456. KCC2 cells, thallium flux FluoZin-2 fluorescence. B-score of Tl+ flux slope (higher = more flux/activation; lower = inhibition) at 10 µM. 2.2% of 190,000 active;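 active = thallium flux slope and its plate-corrected score both differing from the plate sample mean at a set confidence after two filtering rounds, in either direction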;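 also: slope of fluorescence scaled to starting intensity during 10 to 20 s after thallium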
Target sequence (Q9H2X9 whole entry, looked up): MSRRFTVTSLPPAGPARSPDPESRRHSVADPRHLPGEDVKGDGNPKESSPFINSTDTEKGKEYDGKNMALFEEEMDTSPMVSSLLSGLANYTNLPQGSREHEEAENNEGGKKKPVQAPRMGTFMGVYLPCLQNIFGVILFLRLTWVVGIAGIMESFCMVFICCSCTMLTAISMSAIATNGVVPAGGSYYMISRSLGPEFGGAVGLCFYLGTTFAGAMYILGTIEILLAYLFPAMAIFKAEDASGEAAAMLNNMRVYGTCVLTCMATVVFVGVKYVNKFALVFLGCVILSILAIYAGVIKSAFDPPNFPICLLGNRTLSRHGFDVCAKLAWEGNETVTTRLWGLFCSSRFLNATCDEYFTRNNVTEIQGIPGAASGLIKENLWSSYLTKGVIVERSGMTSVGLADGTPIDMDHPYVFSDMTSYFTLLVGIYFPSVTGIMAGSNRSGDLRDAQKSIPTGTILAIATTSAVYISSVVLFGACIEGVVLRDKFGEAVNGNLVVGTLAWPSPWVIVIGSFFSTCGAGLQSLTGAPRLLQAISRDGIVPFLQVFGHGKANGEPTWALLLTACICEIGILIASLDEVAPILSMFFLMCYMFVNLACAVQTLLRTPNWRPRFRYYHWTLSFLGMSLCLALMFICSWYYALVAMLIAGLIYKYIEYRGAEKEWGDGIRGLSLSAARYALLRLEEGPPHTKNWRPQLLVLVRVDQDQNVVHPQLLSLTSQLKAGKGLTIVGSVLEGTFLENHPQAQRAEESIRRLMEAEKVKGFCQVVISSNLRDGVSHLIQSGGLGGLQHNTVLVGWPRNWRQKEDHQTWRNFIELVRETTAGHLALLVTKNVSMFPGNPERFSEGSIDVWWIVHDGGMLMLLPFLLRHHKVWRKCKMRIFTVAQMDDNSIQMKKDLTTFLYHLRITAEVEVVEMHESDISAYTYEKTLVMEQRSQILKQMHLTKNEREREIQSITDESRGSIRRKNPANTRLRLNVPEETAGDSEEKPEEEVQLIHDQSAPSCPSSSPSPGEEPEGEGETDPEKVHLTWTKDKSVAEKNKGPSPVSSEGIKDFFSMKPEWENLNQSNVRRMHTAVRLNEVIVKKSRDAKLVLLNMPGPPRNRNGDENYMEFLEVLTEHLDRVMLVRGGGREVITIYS
STAT1 activator = increases IFN-gamma driven STAT1 reporter signal; NIH 3T3 STAT1-luciferase reporter, luminescence; 100% = IFN-gamma alone, no compound; activation (% of control), % at 5.5 µM; 2.6% of 200,000 active; AID 932;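 active = activation above the screen-wide mean activation plus 3 SD, cut at about 130% in these data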;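 also: raw ratio to IFN-gamma control signal so 100% means no change and 0% no light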
STAT1 blocker = STAT1 signaling inhibition. NIH 3T3 STAT1-luciferase reporter, IFN-gamma, luminescence. inhibition, % at 5.5 µM. AID 920. 0.35% of 200,000 active;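 active = inhibition above a set limit, the mean inhibition across all tested compounds plus 3 SD, cut at about 34% in these data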;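 also: 0% = IFN-gamma with DMSO and 100% = IFN-gamma with 300 µM nifuroxazide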
STAT3 inh = inhibitors of IL-6 induced STAT3 signaling; 0.89% of 190,000 active; U3A cells, IL-6 STAT3-luciferase reporter, luminescence; host cell line lacks STAT1; inhibition, % at 5.5 µM;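 active = inhibition above the mean inhibition across all screened compounds plus 3 SD, cut at about 44% in these data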;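 also: 0% = DMSO only wells and 100% = 100 µM nifuroxazide control wells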
KCC2 secondary = confirmation of human KCC2 transport modulators | shares compounds with KCC2 mod | HEK293-KCC2, thallium flux, FluoZin2 fluorescence; hits give high values | normalised thallium flux (F/F0 slope) at 10 µM | 15% of 3,700 active;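 active = thallium flux slope above the same plate's solvent-only control mean plus 3 SD; inconclusive = the two replicate wells disagree; inactive = no significant difference from solvent-only control wells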
KCC2 bumet counter = thallium flux persisting under bumetanide in KCC2 cells, counter-screen secondary assay; shares compounds with KCC2 mod; HEK293-KCC2 + bumetanide/ouabain, thallium flux FluoZin2; hits give high values; normalized thallium flux at 10 µM; 49% of 3,700 active;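 active = thallium entry rate above the same plate's blocked-transporter control wells by more than 3 SD; inconclusive = the two repeat wells disagree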;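 also: raw slope of fluorescence over initial fluorescence between 10 and 20 s after thallium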
KCC2 sec2 = KCC2 (human) modulation, second secondary assay. shares compounds with KCC2 mod. HEK293-KCC2, thallium flux FluoZin2 fluorescence; actives lie on both sides; F/F0 rise rate, 10–20 s post-thallium. normalized thallium flux at 10 µM. 23% of 3,700 active. AID 1715;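 active = thallium flux slope more than 3 SD above or below the plate's solvent-only control mean, mostly below; inconclusive = the two repeat wells disagreed; inactive = no significant shift from solvent-only controls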;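 also: raw slope with 0.1% DMSO as baseline and bumetanide as block control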
HEK293 Tl flux = acts in parental HEK cells, KCC2 counter-screen; shares compounds with KCC2 mod; HEK293 parental cells, thallium flux FluoZin2, ouabain; baseline-ratio fluorescence slope, 10–20 s after thallium; thallium flux rate (normalised fluorescence) at 10 µM; 46% of 3,700 active; AID 1716;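 active = thallium flux rate significantly above the same plate's solvent-only control wells, beyond their mean plus 3 SD; inconclusive = the two replicate wells gave conflicting results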
KCC2 ouabain = modulates human KCC2 on retest with ouabain; shares compounds with KCC2 mod; HEK293-KCC2, thallium flux FluoZin2 fluorescence; bidirectional: low = inhibitor, high = activator; raw Tl+ flux slope (below DMSO = inhibition, above = activation) at 10 µM; 48% of 3,700 active; AID 1717;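 active = thallium flux slope beyond 3 SD from same-plate DMSO control mean in most replicates, usually higher, sometimes lower; inconclusive = repeat tests gave conflicting results; inactive = no significant difference from controls in most replicates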;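 also: slope of initial-normalized fluorescence between seconds 10 and 20 after thallium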
HEK293 Tl flux2 = acts in parental HEK cells, second KCC2 counter-screen. thallium flux slope at 10 µM. 33% of 3,700 active. shares compounds with KCC2 mod. HEK293 parental, thallium flux FluoZin-2 fluorescence slope;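 active = thallium flux slope above the same plate's solvent-control mean plus 3 SD in both duplicate wells; inconclusive = duplicate wells that disagreed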;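 also: run without ouabain in cells lacking the KCC2 cotransporter; slope of fluorescence scaled to its starting value between 10 and 20 s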
* marks the source's active call; other numbers are inactive results; i = inactive; ? = inconclusive; . = no result given. Hits are enriched below; roughly 5.5% of the tested compounds scored in any of these assays.

SMILES	STAT3 act	HSV replic up	KCC2 mod	STAT1 activator	STAT1 blocker	STAT3 inh	KCC2 secondary	KCC2 bumet counter	KCC2 sec2	HEK293 Tl flux	KCC2 ouabain	HEK293 Tl flux2
Cc1cccc(N(C(=O)CCC(=O)Nc2ccccn2)C(C(=O)NC(C)C)c2ccc(O)cc2)c1 (centres undefined)	96	i	-3.5*	103	-3	11	0.0059	0.0047	0.029	0.0078	0.019	0.012
Cc1ccc(NC(=O)NNC(=O)c2cccs2)cc1	106	i	0.29	105	-5	-5	.	.	.	.	.	.
CN(C)/C=C/c1onc(-c2ccccc2Cl)c1C#N	101	.	-0.3	109	-11	2	.	.	.	.	.	.
CCC(=O)N(Cc1ccco1)c1nc(C(=O)Nc2ccc(Cl)cc2)c(C)s1	110	i	-0.29	99	2	-13	.	.	.	.	.	.
O=C(N/N=C/c1c(-c2ccccc2)[nH]c2ccccc12)c1cccnc1	105	i	0.04	107	-7	0	.	.	.	.	.	.
O=c1nc(/C=C/c2cc([N+](=O)[O-])ccc2Cl)cc(C(F)(F)F)[nH]1	86	i	-1.6	96	4	17	.	.	.	.	.	.
O=C(O)c1ccccc1-c1ccccc1C(=O)Nc1ccc(-c2nc3cc(Cl)ccc3o2)cc1	.	i	-3.7*	.	.	.	0.0075	0.0048	0.019*	0.0077	0.012*	0.01
CC(=O)Nc1ccc(C(=O)NCC(=O)OCc2c(F)cccc2Cl)cc1	99	i	-0.39	103	-5	8	.	.	.	.	.	.
O=C(C1CCC(C(=O)N2CCc3ccccc32)CC1)N1CCc2ccccc21 (centres undefined)	95	i	-1.1	97	4	11	.	.	.	.	.	.
O=c1/c(=C/c2ccc(O)c([N+](=O)[O-])c2)sc2nc3ccccc3n12	109	i	-3.7*	105	-5	-2	0.0058	0.0049	0.031	0.0078	0.017	0.01
COc1ccc(C(C)NC(=O)c2ccc([N+](=O)[O-])cc2)cc1OC (centres undefined)	98	i	-0.62	98	2	5	.	.	.	.	.	.
COc1ccc(OC)c(NC(=O)CSc2nnc(C3CCCCC3)n2-c2ccccc2)c1	96	i	-2.9	93	8	5	.	.	.	.	.	.
O=C(N/N=C/C(Br)=C/c1ccccc1)c1n[nH]c2c1CCC2	137*	i	.	146*	-50	-35	0.0077	0.0066	0.028	0.007	?	0.0099
Cc1nn(C)c(C(=O)N/N=C/c2cc3c(cc2Br)OCO3)c1Br	100	i	0.12	99	1	1	.	.	.	.	.	.
Cc1ccc(NC(=O)/C(=C\C=C\c2ccccc2)NC(=O)c2ccccc2)cc1	103	i	-4*	104	-5	1	?	0.0056	0.03	0.0064	0.013*	0.01
O=c1c2cccnc2[nH]c(=S)n1CCCN1CCN(c2ccccc2F)CC1	104	.	20*	111	-12	1	0.013*	0.076*	0.038	0.039*	0.058*	0.013*
Clc1ccc(Oc2nc(N3CCOCC3)nc(N3CCOCC3)n2)cc1	102	i	7.6*	101	-4	-2	0.0091	0.0068	0.03	0.0074	0.021	?
O=C1C2CC=C(Cl)CC2C(=O)N1CCc1ccccc1 (centres undefined)	95	i	-0.88	95	6	10	.	.	.	.	.	.
O=C(Nc1nnc(-c2ccco2)o1)c1ccc(Cl)cc1	105	i	29*	108	-11	0	0.032*	0.069*	?	0.031*	0.06*	0.017*
COc1ccc(CCNC(=O)c2[nH]c(C)c(C(C)=O)c2C)cc1OC	93	i	0.23	99	1	11	.	.	.	.	.	.
CCN(CC(=O)Nc1ccccc1Br)C1CCCCC1	106	i	0.84	95	5	-8	.	.	.	.	.	.
CCn1nc(C)cc1C(=O)n1nc(C)c(Sc2ncccn2)c1C	.	i	0.15	.	.	.	.	.	.	.	.	.
O=C(Cc1ccccc1)N/N=C/c1ccc(OCC(=O)Nc2ccccc2)cc1	105	i	.	103	-3	0	.	.	.	.	.	.
COCCCNS(=O)(=O)c1ccc2c(c1)CCN2C(C)=O	100	i	.	98	-4	0	.	.	.	.	.	.
CCC(Sc1nc(C)cc(=O)[nH]1)C(=O)Nc1nc(-c2ccccc2)cs1 (centres undefined)	95	i	-5.3*	106	-7	12	0.0046	0.0055	0.021*	0.006*	0.012*	0.0097
SMILES	STAT3 act	HSV replic up	KCC2 mod	STAT1 activator	STAT1 blocker	STAT3 inh	KCC2 secondary	KCC2 bumet counter	KCC2 sec2	HEK293 Tl flux	KCC2 ouabain	HEK293 Tl flux2
Cc1onc(-c2ccccc2)c1C(=O)NNC(=S)NC(=O)c1ccc(Cl)cc1Cl	98	i	16*	103	-3	3	?	0.044*	0.055*	0.039*	0.045*	0.042*
CCCc1nc2ccccc2c(=O)n1N	99	i	12*	105	-2	1	0.011	0.007	0.033	0.0084	0.019	0.012
COc1ccc(S(=O)(=O)Nc2ccc3c(c2)OCO3)cc1	101	i	-0.5	93	7	1	.	.	.	.	.	.
O=S(=O)(CCOc1ccccc1)c1nc2ccccc2[nH]1	98	i	.	98	3	6	0.0077	0.0059	0.036	0.0044	0.018	0.011
Cn1cc(CN2CCC(C(O)c3cccs3)CC2)c(-c2ccccc2F)n1 (centres undefined)	.	i	-0.56	.	.	.	.	.	.	.	.	.
COc1ccc(-c2nnc(NC(=O)c3ccccc3C)o2)cc1	.	i	4.5*	.	.	.	0.015*	0.024*	0.031	0.013*	0.026	?
Cc1ccc(NC(=S)NNc2ncc(C(F)(F)F)cc2Cl)cc1	87	i	17*	88	13	19	?	0.078*	0.031	0.013*	0.042*	0.012*
CCOC(=O)C1CCCN(C(=O)c2cc3nc(-c4cccc(OC)c4)cc(C(F)(F)F)n3n2)C1 (centres undefined)	112	i	.	102	-2	-9	0.007	0.0044	0.029	0.0073	0.02	0.01
CC(=O)c1cccc(S(=O)(=O)N(CCCO)Cc2cc3ccc(C)cc3[nH]c2=O)c1	100	i	-1	109	-10	9	.	.	.	.	.	.
CCCN1C(=O)/C(=C/c2c(N3CCNC(=O)C3CC(=O)OC)nc3c(C)cccn3c2=O)SC1=S (centres undefined)	.	?	i	.	.	.	.	.	.	.	.	.
